Data published in ChEMBL document CHEMBL3232778, “One-pot synthesis and radical scavenging activity of novel polyhydroxylated 3-arylcoumarins” (Eur J Med Chem, 2014).
pEC50: −log10 of the molar value. Active and inactive are the calls of the source. The calls are words filed in the database; no cut-off is given here.

Assays:
[1] = test system: Radical scavenging activity; assay: Antioxidant activity assessed as DPPH radical scavenging activity up to 100 uM by spectrophotometry; type: functional
[2] = test system: Radical scavenging activity; assay: Antioxidant activity assessed as DPPH radical scavenging activity by spectrophotometry; type: functional
Summary of the method: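 DPPH• in methanol, prepared daily and kept from light; 0.5 mL test solution in methanol (4-25 µM) added to 0.5 mL of 100 µM DPPH•. Absorbance read at 518 nm at intervals until equilibrium, with a methanol blank; triplicates, five analyte concentrations. %DPPH• remaining = Af/A0×100; concentration plotted against % remaining to get the 50% scavenging value.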

| Compound | Activity [1] | pEC50 [2] |
| --- | --- | --- |
| O=C(O)c1ccccc1-c1cc2cc(Br)ccc2oc1=O | inactive | – |
| O=C(O)c1ccccc1-c1cc2ccccc2oc1=O | inactive | – |
| O=C(O)c1ccccc1-c1cc2cc(O)ccc2oc1=O | inactive | – |
| O=C(O)c1cc(O)c(O)cc1-c1cc2ccccc2oc1=O | – | 5.29 |
| O=C(O)c1ccc(O)c(O)c1 [PROTOCATECHUIC ACID] | – | 5.05 |
| O=C(O)c1cc(O)c(O)cc1-c1cc2cc(O)ccc2oc1=O | – | 5.50 |
| O=C(O)c1cc(O)c(O)cc1-c1cc2ccc(O)cc2oc1=O | – | 5.22 |
| O=C(O)c1ccccc1-c1cc2c(O)cccc2oc1=O | inactive | – |
| O=C(O)c1cc(O)c(O)cc1-c1cc2cccc(O)c2oc1=O | – | 5.39 |
| O=C(O)c1ccccc1-c1cc2ccc(O)cc2oc1=O | inactive | – |
| O=C(O)/C=C/c1ccc(O)c(O)c1 [CAFFEIC ACID] | – | 5.02 |
| O=C(O)c1cc(O)c(O)cc1-c1cc2cc(Br)ccc2oc1=O | – | 5.40 |
| O=C(O)c1cc(O)c(O)cc1-c1cc2c(O)cccc2oc1=O | – | 5.16 |
| O=C(O)c1cc(O)c(O)cc1-c1cc2ccc(O)c(O)c2oc1=O | – | 5.47 |
| Cc1c(C)c2c(c(C)c1O)CCC(C)(C(=O)O)O2 (stereo not given) [TROLOX] | – | 5.03 |
| O=C(O)c1cc(O)c(O)cc1-c1cc2cc(O)c(O)cc2oc1=O | – | 5.28 |
| O=C(O)c1cc(O)c(O)c(O)c1 [GALLIC ACID] | – | 5.27 |
| O=C(O)c1ccccc1-c1cc2ccc(O)c(O)c2oc1=O | – | 5.44 |
| O=C(O)c1ccccc1-c1cc2cc(O)c(O)cc2oc1=O | – | 5.27 |
| O=C(O)c1ccccc1-c1cc2cccc(O)c2oc1=O | inactive | – |
